{"data": "Published values gathered from unrelated publications", "target": "Serine/threonine-protein kinase MRCK beta (CDC42BPB, Homo sapiens, UniProt Q9Y5S2)"}
{"test": "binding, competition with immobilised ligand", "setting": "1 µM", "remaining binding [%]": 77, "SMILES": "CCN1CCN(Cc2ccc(C(=O)Nc3ccc(C)c(Oc4ccc5c(c4)CC(=O)N5)c3)cc2C(F)(F)F)CC1"}
{"test": "binding, competition with immobilised ligand", "setting": "10 µM", "remaining binding [%]": 99, "SMILES": "c1cncc(-c2cccc(Nc3nccc(NC4CCCCC4)n3)c2)c1"}
{"test": "binding", "setting": "1 µM", "remaining binding [%]": 86, "SMILES": "CN(c1nccc(-c2cnn3ncccc23)n1)C1CC1"}
{"test": "cell-free assay, competition with immobilised ligand", "setting": "0.1 µM", "remaining binding [%]": 90, "SMILES": "CNC(=O)c1ccc(Nc2ncc(C(F)(F)F)c(NCc3nccnc3N(C)S(C)(=O)=O)n2)cc1"}
{"test": "cell-free assay, competition with immobilised ligand", "setting": "5 µM", "remaining binding [%]": 22, "SMILES": "FC(F)(F)Oc1cccc(-c2cnc3ccc(-c4ccncc4)nn23)c1"}
{"test": "cell-free assay, competition with immobilised ligand", "setting": "1 µM", "remaining binding [%]": 89, "SMILES": "CO[C@@H](C)c1c(Nc2ccc([C@@H](N(C)C(=O)C3CCS(=O)(=O)CC3)C(F)(F)F)cc2)cnc2cc(Cl)nn12"}
{"test": "binding", "setting": "1 µM", "remaining binding [%]": 100, "SMILES": "Cc1cnn2ncc(-c3ccnc(N(C)C)n3)c2c1"}
{"test": "binding, competition with immobilised ligand", "setting": "1 µM", "remaining binding [%]": 100, "SMILES": "CNC(=O)[C@@H]1CC[C@@H](n2c(-c3ccc4cnccc4c3)nc3ccc(C(=O)NCc4cccc(C(N)=O)c4)cc32)C1"}
{"test": "cell-free assay, competition with immobilised ligand", "setting": "0.1 µM", "remaining binding [%]": 100, "SMILES": "COCCOc1nc(-c2ccc(Cl)nc2)nc2c1CN(C(=O)c1ncn3ccccc13)CC2"}
{"test": "binding", "setting": "1 µM", "remaining binding [%]": 88, "SMILES": "N[C@H]1CCN(c2nccc(-c3cnn4ncccc34)n2)C1"}
{"test": "binding, competition with immobilised ligand", "setting": "1 µM", "remaining binding [%]": 56, "SMILES": "O=C(c1ccc(Nc2ncc(Cl)c(-c3cc4ccccc4s3)n2)cc1)N1CCC(N2CCCC2)CC1"}
{"test": "cell-free assay, competition with immobilised ligand", "setting": "1 µM", "remaining binding [%]": 96, "SMILES": "O=C(O)[C@@H]1[C@@H](Cn2nnc3ccccc3c2=O)CC[C@H]1C(=O)c1ccc(OCCC2CCOCC2)cc1"}
{"test": "binding, competition with immobilised ligand", "setting": "1 µM", "remaining binding [%]": 92, "SMILES": "O=C(c1ccc(Nc2ncc(Cl)c(-c3ccc(Cl)s3)n2)cc1)N1CCC(N2CCCC2)CC1"}
{"test": "cell-free assay, competition with immobilised ligand", "setting": "1 µM", "remaining binding [%]": 100, "SMILES": "COc1ccc2cc(OCC3(C(=O)O)CN(C(=O)c4ccc(F)cc4)C3)ccc2c1"}
{"test": "binding", "setting": "1 µM", "remaining binding [%]": 100, "SMILES": "CN(C)c1nccc(-c2cnn3ncccc23)n1"}
{"test": "binding, competition with immobilised ligand", "setting": "1 µM", "remaining binding [%]": 100, "SMILES": "O=C(NCCCN1CCOCC1)c1ccc(Nc2nccc(-c3cc4ccccc4s3)n2)cc1"}
{"test": "binding", "setting": "1 µM", "remaining binding [%]": 100, "SMILES": "COc1ccnn2ncc(-c3ccnc(N(C)C)n3)c12"}
{"test": "cell-free assay, competition with immobilised ligand", "setting": "1 µM", "remaining binding [%]": 100, "SMILES": "Cc1nc(C2CCN(C(=O)c3ccc(OC(F)(F)F)cc3N)CC2)c2ncc(N3CCN(C)CC3)cc2n1"}
{"test": "binding", "setting": "1 µM", "remaining binding [%]": 100, "SMILES": "CN(C)c1ncc(F)c(-c2cnn3ncccc23)n1"}
{"test": "binding, competition with immobilised ligand", "setting": "1 µM", "remaining binding [%]": 95, "SMILES": "O=C(NCC1CCOCC1)c1n[nH]cc1NC(=O)c1c(F)cccc1F"}
